Sampled rows, rich in hits. Any-hit rate of the full collection: about 4.3%.
DYRK1A inh: inhibitors of rat Dyrk1A kinase. inhibition, % at 12.5 µM. ADP-Glo luminescence, NFATc1 peptide. hit rate 0.43% among 310,000. Q63470; in the data active = inhibition above about 50%;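 note: plate controls were vehicle with enzyme for no effect and no enzyme for full effect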
CAL PDZ FP-1: inhibitors of human CAL PDZ peptide binding. inhibition, % at 20 µM. AID 504414. hit rate 0.02% among 330,000. purified CAL PDZ, TMR-peptide fluorescence polarization, 1 h. Q9HD26;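 active = highest replicate inhibition of at least 40%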;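 note: plate controls were DMSO neutral control wells for no effect and unlabeled competitor peptide control wells for full effect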
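Test system: purified CerCALP PDZ construct; Compound dosing: one concentration, 20 µM compound; Also added: TMR-labelled reporter peptide T*-PRC34 bound in PDZ groove; Read-out: inhibition from polarization loss; Controls: unlabelled peptide and DMSO controls; Signal: FP readout, S and P plane fluorescence; Incubation: 1 h at RT.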
Rtt109 HAT inh: inhibitors of Candida albicans Rtt109/Vps75 histone acetyltransferase | Q5AAJ8 | purified Rtt109/Vps75, ThioGlo CoA-SH fluorescence, 4 h | inhibition, % at 34.9 µM | hit rate 0.16% among 330,000;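 active = inhibition of at least 50% in every replicate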
Target sequence (Q5AAJ8 whole entry, looked up): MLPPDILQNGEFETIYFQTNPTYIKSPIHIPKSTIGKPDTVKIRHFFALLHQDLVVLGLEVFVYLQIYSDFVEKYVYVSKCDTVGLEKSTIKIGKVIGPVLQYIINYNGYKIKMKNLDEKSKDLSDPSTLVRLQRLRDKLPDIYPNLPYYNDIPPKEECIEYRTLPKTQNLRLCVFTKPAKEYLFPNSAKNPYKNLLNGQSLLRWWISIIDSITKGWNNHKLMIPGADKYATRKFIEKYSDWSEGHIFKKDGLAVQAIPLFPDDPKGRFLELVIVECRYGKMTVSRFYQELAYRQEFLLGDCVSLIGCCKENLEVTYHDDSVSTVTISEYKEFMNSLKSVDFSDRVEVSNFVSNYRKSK
ALR inh: blocks human ALR sulfhydryl oxidase activity. P55789. purified ALR, DTT oxidation, H2O2 HRP-luminol luminescence. inhibition, % (concentration not given with the values). hit rate 3.8% among 290,000. AID 485317;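 active = mean replicate inhibition above about 79%, with every replicate also reaching it, limit read from the data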
Target sequence (P55789 whole entry, looked up): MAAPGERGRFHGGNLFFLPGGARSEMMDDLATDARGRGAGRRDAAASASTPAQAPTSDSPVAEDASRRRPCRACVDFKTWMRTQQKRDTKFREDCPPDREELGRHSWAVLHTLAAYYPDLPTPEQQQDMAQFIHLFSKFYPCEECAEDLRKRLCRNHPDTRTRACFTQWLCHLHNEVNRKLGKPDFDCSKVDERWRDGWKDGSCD
CAL PDZ FP-2: blocks peptide binding to the human CAL PDZ domain; purified CAL PDZ, TMR-peptide fluorescence polarization, 1 h; inhibition, % at 24.9 µM; Q9HD26; hit rate 0.92% among 300,000;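 active = mean inhibition of at least 30% with at least half of replicates also reaching 30%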;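 note: 0% = DMSO neutral control and 100% = excess unlabeled competitor peptide PRC23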
The depositor's hits bear a star; · = no result given; + = active, no number.

SMILES | DYRK1A inh | CAL PDZ FP-1 | Rtt109 HAT inh | ALR inh | CAL PDZ FP-2
COc1ccc(-c2csc(/C(C#N)=C(\O)CSc3nccn3C)n2)cc1OC | 0 | -2 | 14 | 86* | -5
O=C(NCc1cccs1)C(=O)NCC(c1ccco1)N1CCN(c2ccccc2)CC1 (centres undefined) | -4 | -1 | -2 | 98* | -2
COc1ccc(CN(CC(=O)NCCc2ccccc2)C(=O)CCC(=O)Nc2ccccn2)cc1 | 3 | -2 | 0 | -9 | 0
CC(=O)Nc1ccc(NC(=O)C(C)OC(=O)COc2ccc(Nc3ccccc3)cc2)cc1 (centres undefined) | 0 | 1 | -11 | 99* | 7
COc1cc(S(=O)(=O)Nc2ccc(C(=O)NCC(=O)O)cc2)ccc1NC(C)=O | -8 | 12 | 13 | -1 | 68*
CCC(CO)Oc1cc(NCc2ccc(O)cc2)c2ncn(C(C)C)c2c1 (centres undefined) | 10 | 0 | -2 | 99* | 1
CN1C(=O)CC(NNC(=O)c2ccccc2)C1=O (centres undefined) | -2 | 0 | 0 | · | -2
COc1cc(C(=O)OCCCN=C2NS(=O)(=O)c3ccccc32)cc(OC)c1OC | 4 | 0 | -5 | -12 | ·
CCOc1ccc(CCNC(=O)C2CCN(c3nnc(-n4cccc4)s3)CC2)cc1 | 2 | 0 | 5 | -2 | ·
C=CCSc1ncnc2c1oc1nc3c(cc12)COC(C)(C)C3 | 0 | -1 | 1 | -6 | 84*
COc1ccc(OC)c2c(C)cc(N3CCCN(C)CC3)nc12 | -2 | -3 | -16 | 98* | ·
COc1cc(C)c(S(=O)(=O)NCc2cccnc2)cc1C | -2 | 0 | 2 | 2 | 0
COc1ccc(Cc2c(O)nc(SCC(=O)c3ccc(OC)cc3)[nH]c2=O)cc1 | -4 | 0 | -2 | 98* | -2
CNC(=O)c1csc(-c2ccc(Cl)cc2)n1 | 14 | -1 | 7 | -40 | -2
Nc1nnnn1/N=C/c1cc(Br)ccc1O | · | · | · | 57 | ·
C=CCC1=C/C(=C\c2c(N)n3nc(CC(=O)N4CCCC4)sc3nc2=O)C=C(OC)C1=O | -3 | -2 | 8 | 50 | 3
COc1ccc(/C(=N\Nc2ccccc2C(=O)O)c2ccccc2)cc1 | 4 | -1 | 4 | 99* | 4
Nc1ccc2nc(SCc3ccccc3F)sc2c1 | 5 | 0 | -13 | 99* | -3
NS(=O)(=O)c1ccc(NCc2c(F)cccc2Cl)cc1 | -12 | -1 | -2 | · | -4
Fc1ccc(CN2CCN(C(=S)NCCc3ccccc3)CC2)c(Cl)c1 | -1 | 0 | -13 | -23 | 34*
CCC1(C)C(Nc2c(C)cccc2C)=NC(=S)N1c1ccc(NC(C)=O)cc1 (centres undefined) | 6 | 0 | 3 | · | 0
COc1cccc(-n2c(=O)c3ccccc3n(CC(=O)NCC3CCCO3)c2=O)c1 (centres undefined) | -5 | 0 | -2 | 0 | -9
CC(=O)Nc1cccc(C(=O)NC(C)c2ccc(-n3ccnc3)cc2)c1 (centres undefined) | -5 | -2 | 3 | 2 | -5
CC1CCC2(CC1)NC(=S)N(c1ccccc1)N2 (centres undefined) | -5 | -1 | 95* | 93* | -3
CCNC(=O)COC(=O)c1ccc(-n2nc(C)cc2C)cc1 | -7 | -1 | -6 | 1 | 3
SMILES | DYRK1A inh | CAL PDZ FP-1 | Rtt109 HAT inh | ALR inh | CAL PDZ FP-2
CCOc1ccc(C(=O)NNC(=O)C2CC(=O)N(c3ccc(C)cc3)C2)cc1 (centres undefined) | 0 | -1 | -2 | · | -2
CC(C)c1nnc(N2C(=O)c3oc4ccccc4c(=O)c3C2c2ccco2)s1 (centres undefined) | -1 | 0 | 4 | 2 | -7
COc1cc2[nH]c3ccccc3c2cc1C | 0 | 0 | 0 | 81* | -2
Cc1cccc(NC(=O)c2ccc([N+](=O)[O-])s2)c1C | -2 | -2 | · | -66 | 47*
N#C/C(=N\Nc1ccccc1)C(=N)N1CCCCC1 | 15 | · | -4 | 99* | -5
COc1cccc2c1OCC(CN1CCN(CCC(C)C)C(CCO)C1)=C2 (centres undefined) | 0 | -1 | -5 | -5 | 0
COc1ccc(-c2nc(N)n(C(=O)c3ccco3)n2)cc1 | 0 | · | -2 | -49 | 77*
O=C(Cn1ccc([N+](=O)[O-])n1)NCc1ccccc1 | 2 | 0 | -2 | -7 | -2
CCc1nccn1CCC(=O)N1CCCC(Nc2ccc(C(C)C)cc2)C1 (centres undefined) | 3 | 0 | 6 | 69 | -3
O=C(NCCOc1ccccc1)c1ccc2c(c1)OCO2 | -3 | -2 | 2 | -6 | -5
CN(C)S(=O)(=O)c1cccc(NC(=S)Nc2ccc(Cl)cc2Cl)c1 | -1 | -2 | 3 | 99* | 2
O=C(COC(=O)c1ccc(F)c(S(=O)(=O)N2CCOCC2)c1)c1ccccc1 | -2 | -3 | 15 | 0 | 12
Cc1cccnc1NC(=O)Cn1nc(-c2ccccc2)oc1=S | 11 | 0 | -12 | 46 | ·
COCC(=O)Nc1ccc(N2CCN(c3ccccc3)CC2)c(F)c1 | -4 | 1 | 2 | -6 | -1
Cc1ccnc(NC(=O)C2CCCN(S(=O)(=O)c3ccc4[nH]c(=O)ccc4c3)C2)c1 (centres undefined) | -5 | -2 | -4 | -2 | 2
Cc1ccc2[nH]c(C)c(CCNC(=O)c3cc4cc([N+](=O)[O-])ccc4oc3=O)c2c1 | -2 | -1 | 3 | 10 | -1
Cc1c(NC(=O)OCCNC(=O)COc2ccc(Cl)cc2Cl)sc(=S)n1C | -4 | 2 | 1 | 97* | 6
CCC1(C)N=C(N)Nc2nc3cc(C)c(C)cc3n21 (centres undefined) | 0 | 0 | -3 | 99* | -6
Cc1ccc(NC2CCCN(C(=O)CCCN3CCCCC3=O)C2)cc1C (centres undefined) | 0 | 0 | -1 | 99* | 2
OCCNc1nc(-c2ccccc2)c2cc(Cl)ccc2n1 | 3 | -1 | -295 | -26 | 20
O=C(c1ccc(Br)cc1)c1cc2ccc(O)cc2oc1=O | -1 | -1 | 4 | 97* | 13
O=C(/C=C/c1c(Cl)nc2ccccn12)Nc1ccc(F)cc1 | -2 | -3 | -6 | 2 | ·
COc1cccc(NC(=O)Nc2cc(C(=O)O)ccc2N2CC3CC(C2)c2cccc(=O)n2C3)c1 (centres undefined) | 1 | -4 | 2 | 0 | -2
O=C(CCC1CCCC1)c1c(O)c2ccccc2oc1=O | 3 | -1 | -2 | 93* | -2
CN(C)C=NC1=NN(c2cccc(C(F)(F)F)c2)CC1 | 5 | 0 | -2 | 95* | 0
Cc1ccc(C(=O)O/N=C(\N)c2ccccn2)c(Cl)c1 | 27 | -1 | -3 | 91* | -2
CC(=O)/C=C/c1ccc2ccccc2n1 | -2 | -1 | 14 | 98* | -2
Fc1ccc(C(c2nnnn2CCc2ccccc2)N2CCCc3ccccc32)cc1 (centres undefined) | -3 | -2 | -1 | -5 | 2
CCc1ccc(/C=N/NC(=O)c2nnn(-c3nonc3N)c2CN2CCOCC2)cc1 | -5 | -2 | 4 | · | -2
c1ccc(Nc2cccc3c(Nc4ccccc4)cccc23)cc1 | 2 | -2 | 15 | · | -6

Screens from PubChem BioAssay.
